In the library only some 1.3% were active in any assay of this set; here they are far more common.
cardiac RTF act – cardiac RTF calcium sensitization | activation, % at 7.2 µM | AID 493008 | 340,000 compounds, 0.24% hits | IANBD-labeled TnC RTF fluorescence at EC20 calcium; 0% EC20 calcium, 100% full calcium;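 active means activation above the mean over all tested compounds plus 3 SD, cut at about 30% in these data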;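 further: rise in fluorescence read as greater calcium sensitivity of cardiac thin filaments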
CAL PDZ FP-1 – human CAL PDZ-peptide interaction inhibition; purified CAL PDZ, TMR-peptide fluorescence polarization, 1 h; 330,000 compounds, 0.02% hits; inhibition, % at 20 µM; Q9HD26;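 active means highest replicate inhibition of at least 40%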
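Read-out basis: mP drop reported as inhibition | Assay system: Tagged CAL PDZ protein CerCALP, purified | Benchmarks: Unlabelled peptide for full inhibition, DMSO wells as neutral | Schedule: 1 h incubation at room temperature before polarization reading | Buffer or medium: Sodium phosphate/NaCl buffer pH 7.4 with TCEP, IgG, Thesit | Doses: Single point, 20 µM | Measured by: Fluorescence polarization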
C-LANA FP – KSHV C-LANA DNA binding inhibition; AID 504423; 340,000 compounds, 0.078% hits; MBP-C-LANA/FAM-LBS DNA binding, fluorescence polarization; inhibition, % at 9 µM;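 active means highest replicate inhibition at or above 60% at 9 µM, even if other replicates fall short; inactive means all replicates below 60% inhibition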
Keap1 Nrf2 FP – disrupts human Keap1 binding to Nrf2 peptide; Keap1 Kelch-Nrf2 peptide fluorescence polarization, 1536-well; inhibition, % at 9.4 µM; 340,000 compounds, 0.15% hits; AID 504523; in the data active means inhibition above about 12%;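 further: human Keap1 Kelch domain with fluorescein labeled Nrf2 9mer peptide probe; higher means more block of Keap1 binding to Nrf2 peptide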
Target sequence (Q14145 whole entry, looked up, the tested form may be a part): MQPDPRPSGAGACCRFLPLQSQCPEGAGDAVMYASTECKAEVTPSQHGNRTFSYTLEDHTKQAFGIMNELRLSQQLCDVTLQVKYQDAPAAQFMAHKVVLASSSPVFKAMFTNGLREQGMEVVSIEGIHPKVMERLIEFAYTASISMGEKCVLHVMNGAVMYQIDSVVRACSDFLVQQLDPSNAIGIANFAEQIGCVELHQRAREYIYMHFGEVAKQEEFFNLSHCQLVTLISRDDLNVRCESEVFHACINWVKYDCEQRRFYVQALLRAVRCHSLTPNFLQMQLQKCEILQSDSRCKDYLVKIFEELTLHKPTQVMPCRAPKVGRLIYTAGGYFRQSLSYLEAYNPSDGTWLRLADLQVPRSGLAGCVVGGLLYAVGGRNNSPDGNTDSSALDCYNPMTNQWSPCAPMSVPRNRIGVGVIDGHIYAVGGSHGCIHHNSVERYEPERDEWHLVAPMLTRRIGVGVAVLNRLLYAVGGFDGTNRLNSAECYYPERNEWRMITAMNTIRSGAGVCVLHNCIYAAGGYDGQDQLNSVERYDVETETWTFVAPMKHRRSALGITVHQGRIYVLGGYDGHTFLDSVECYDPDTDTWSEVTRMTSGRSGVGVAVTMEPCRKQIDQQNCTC
CAL PDZ FP-2 – CAL PDZ (human) peptide binding inhibition. Q9HD26. 300,000 compounds, 0.92% hits. inhibition, % at 24.9 µM. purified CAL PDZ, TMR-peptide fluorescence polarization, 1 h. AID 602252;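 active means mean inhibition of at least 30% with at least half of replicates also reaching 30%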
Cardiac RTF inh – cardiac RTF calcium desensitization. AID 493244. 340,000 compounds, 0.12% hits. IANBD-labeled cardiac RTF, Ca2+ fluorescence. inhibition, % at 7.15 µM. P19429+P45379;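 active means inhibition above the mean inhibition of all tested compounds plus 3 SD, cut at about 17% in these data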;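 further: assay run at fixed EC70 calcium of 1.6 mM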
Each line names hits and unclear results; the compound was inactive in the other large screens.

COc1ccc(CC2C(=O)OC(C)(C)OC2=O)cc1	none
O=C(COC(=O)c1cnccn1)Nc1ncc(C(F)(F)F)cc1Cl	CAL PDZ FP-2 54.5
C=C[C@@H]1c2cc(C)ccc2N(S(=O)(=O)c2ccc(C)cc2)[C@H](c2ccc(OC(C)=O)cc2)C1(C#N)C#N	none
O=C(Nc1ccc(Cl)cn1)Nc1ccc(Cl)cn1	CAL PDZ FP-2 47.4
COc1ccccc1NC(=O)Nc1cnccn1	none
CCN(CC)c1ccc(/C=C(/C#N)C(=O)NC(C)C)o1	cardiac RTF act 71.5
CCCCN(CC)CCNC(=O)c1cn(CCOC)c(=O)c2c1c1ccccc1n2C	none
COc1ccc(-n2nc(C(=O)NCC(=O)N3CCCC(C)C3)c3ccccc3c2=O)cc1 (centres undefined)	none
Cc1ccc(C(=O)N/C(=C\c2cccs2)C(=O)N2CCN(C)CC2)cc1C	none
Oc1cc(-n2cccn2)c(O)cc1-n1cccn1	none
COc1ccc(OC)c(NC(=O)NNC(=O)CCCOc2ccc(Cl)cc2C)c1	CAL PDZ FP-2 47.8
O=C(O)CCCC1(C(=O)O)CCCC1	none
CCN(CC)c1ccc(/C=C(/C#N)C(=O)NCc2ccccc2)o1	cardiac RTF act 110.6
CC(c1nnc(SCC(=O)Nc2cc([N+](=O)[O-])ccc2F)n1Cc1ccccc1)N(C)C (centres undefined)	none
Cc1ccc2c(CC(=O)N3CCN(S(=O)(=O)c4ccc5c(c4)OCCO5)CC3)coc2c1	CAL PDZ FP-2 58
N/C(=N\OC(=O)c1ccc2c(c1)OCO2)c1ccncc1	CAL PDZ FP-2 48
Cc1cc(C(=O)COC(=O)c2ccc(Cl)c(S(N)(=O)=O)c2)c(C)n1C1CC1	CAL PDZ FP-2 41
CC1CCCCN1C(=S)NC(=O)c1cc(Br)ccc1Cl (centres undefined)	none
COc1ccc(NC(=O)COC(=O)/C=C/c2ccccc2[N+](=O)[O-])cc1	none
CCC(=O)N1CCc2cc(Br)cc(S(=O)(=O)N3CCCCC3CC)c21 (centres undefined)	CAL PDZ FP-2 73.7
COc1ccc(-c2nc(N)ncc2-c2ccc(OC)c(OC)c2)c(O)c1	CAL PDZ FP-2 59 (no result: CAL PDZ FP-1)
COc1ccc(OC)c(/C=C/c2nc3ccccc3[nH]c2=O)c1	cardiac RTF act 72
O=Cc1ccc(OC(=O)/C=C/c2ccccc2)cc1	CAL PDZ FP-2 79
Cc1nc(N2CCN(c3ccccc3)CC2)[nH]c(=O)c1C	none
CC(=O)Nc1ccc(C(=O)Nc2ccc(S(=O)(=O)N3CCCCC3)cc2)cc1	none
CC(C)c1ccc(OC(=O)c2ccc3c(=O)n4c(nc3c2)CCC4)cc1	none
CCOC(=O)C1(C)NC(c2cc(OC)c(OC)c(OC)c2)C2C(=O)N(CC)C(=O)C21 (centres undefined)	CAL PDZ FP-2 67
CC(O)c1nc2ccccc2n1CCOc1ccccc1 (centres undefined)	none
CCOC(=O)CN1C=C(c2ccc3ccccc3n2)C(C[N+](=O)[O-])c2ccccc21 (centres undefined)	cardiac RTF act 35.9
COc1ccc(-n2nc3c(N4CCC(C(=O)N5CCC(C)CC5)CC4)nnc(C)c3c2C)cc1	cardiac RTF act 32.4
CCc1ccc(-c2nc(SCC(=O)c3c(N)n(C4CC4)c(=O)[nH]c3=O)n[nH]2)cc1	none
CCOc1ccc(C(=O)NC2CC3CCCC(C2)N3Cc2ccccc2)cc1 (centres undefined)	CAL PDZ FP-1 50
COC(=O)c1ccc(NC(=S)NNC(=O)CC(C)C)cc1	none
O=C(COC(=O)c1ccc2ncsc2c1)NCc1ccc(F)cc1	CAL PDZ FP-2 54
C=CCn1c(=O)/c(=C/c2cc(OC)c(OC)c(OC)c2)s/c1=C(/C#N)c1nc2ccccc2n1C	cardiac RTF act 37, Keap1 Nrf2 FP 30 (no result: CAL PDZ FP-2)
Fc1cccc2sc(N3CCCCC3)nc12	CAL PDZ FP-2 37
CC(=O)N1CCc2cc(S(=O)(=O)NCC(=O)NCc3ccc(Cl)cc3)ccc21	CAL PDZ FP-2 active
O=C(O)CCCC(=O)Nc1ccc(N2CCCC2)cc1	CAL PDZ FP-2 93 (no result: CAL PDZ FP-1)
CCCC(=O)N1CCN(c2nc3c(OC)ccc(Cl)c3s2)CC1	none
Nn1c(Cc2ccccc2)nnc1Cc1ccccc1	CAL PDZ FP-2 54.0
CC1CCCCN1CCCNC(=O)c1c(O)nc2ccccn2c1=O (centres undefined)	none
O=c1cccc2c1c1cc[nH]c3ccc(=O)n2c31	CAL PDZ FP-2 49
Cc1cccc(NC(=O)NCCN2CCN(c3ccccc3)CC2)c1C	none
CCN1C(=O)C2C(c3ccc(O)c(OC)c3)NC(C)(C(=O)OC)C2C1=O (centres undefined)	none
COC(=O)[C@H](C)NC(=O)c1cc2c(cn1)[nH]c1ccccc12	cardiac RTF act 32
CN(C)c1ccc(C(O)c2cc3ccccc3s2)cc1 (centres undefined)	none
Cc1ccccc1OCC(=O)OCC(=O)c1cc(C)n(C2CC2)c1C	CAL PDZ FP-2 46
O=C(c1cc(=O)[nH]c2ccccc12)N(Cc1nnc(-c2ccccc2Cl)o1)C1CC1	none
COc1cccc(C(=O)COC(=O)c2ccc(NC(C)=O)cc2)c1	CAL PDZ FP-2 53
CC(=O)N1CCN(C(=S)c2ccc(Cl)cc2)CC1	CAL PDZ FP-2 43
COc1ccc(N2CCN(C(=O)C3CC(=O)N(c4ccc(C)cc4)C3)CC2)cc1 (centres undefined)	none (no result: cardiac RTF act, Cardiac RTF inh)
CC(=O)Oc1ccc(C2=NN(c3ccccc3)C(c3ccccc3)C2)cc1 (centres undefined)	none
CC(C)(C)OC(=O)CN1c2cccc3cccc(c23)S1(=O)=O	none
C[C@]12c3[nH]c4cc(-c5ccco5)ccc4c3CCN1C(=O)[C@@H](CC(=O)NCCN1CCOCC1)C[C@@H]2C(=O)N1CCCCC1	CAL PDZ FP-2 48
CCCCn1c(N)c(N(CCOC)C(=O)c2ccc(-c3cccc(C(F)(F)F)c3)o2)c(=O)[nH]c1=O	none
COc1ccc(C(=O)C2CCCN(C(=O)c3ccoc3C)C2)cc1F (centres undefined)	CAL PDZ FP-2 119 (no result: CAL PDZ FP-1)
CC1CC(C)CN(C(=O)CCn2c(=O)oc3ccccc32)C1 (centres undefined)	CAL PDZ FP-2 45.4
CCN(CC(=O)Nc1c(F)cccc1F)C(=O)CN1C(=O)C2CCCCC2C1=O (centres undefined)	none
CC1CCc2c(sc3nc(CSc4ncn[nH]4)[nH]c(=O)c23)C1 (centres undefined)	none
O=C(Nc1ccc(N2CCN(C(=O)c3ccco3)CC2)cc1)c1ccc(Br)cc1	none

Assay outcomes (PubChem)
